Shown are actives, neighbours in structure and some others; about 1.8% of the full set was active somewhere.
M5 PAM – human M5 muscarinic receptor positive allosteric modulators, primary screen, CHO-K1 cells, Fluo-8 calcium fluorescence | Muscarinic acetylcholine receptor M5 (Homo sapiens), P08912 | CHO-K1 hM5, ACh EC20 PAM; 0% = ACh EC20, 100% = ACh EC100 | activation, % at 3 µM | hit rate 0.3% among 360,000 | AID 624038, 2012;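 active = activation above the run cutoff, the mean activation of all test compounds plus 3 SD, cut at about 18% in these data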
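Assay system: CHO-K1 hM5 cells. Also added: acetylcholine at EC20 concentration, added after compound. Dosing: 3 µM, single dose. Times: compound preincubation 140 s before EC20 acetylcholine addition. Signal: Fluo-8 calcium fluorescence. Measure: % activation relative to EC20 and EC100 ACh responses. Repeats: singlicate, one well per test compound.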
M4 antag – human M4 muscarinic receptor antagonists, primary screen, CHO cells, Fluo-8 calcium fluorescence | Muscarinic acetylcholine receptor M4 (Homo sapiens), P08173 | CHO-hM4 cells, ACh EC80 | inhibition, % at 3 µM | hit rate 0.73% among 360,000 | AID 624125, 2012;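 active = inhibition above its plate's cutoff, the mean inhibition of sample wells plus 3 SD, cut at about 27% in these data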;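 also: 0% = acetylcholine EC80 with DMSO and 100% = DMSO without agonist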
Target sequence (P08173 whole entry, looked up): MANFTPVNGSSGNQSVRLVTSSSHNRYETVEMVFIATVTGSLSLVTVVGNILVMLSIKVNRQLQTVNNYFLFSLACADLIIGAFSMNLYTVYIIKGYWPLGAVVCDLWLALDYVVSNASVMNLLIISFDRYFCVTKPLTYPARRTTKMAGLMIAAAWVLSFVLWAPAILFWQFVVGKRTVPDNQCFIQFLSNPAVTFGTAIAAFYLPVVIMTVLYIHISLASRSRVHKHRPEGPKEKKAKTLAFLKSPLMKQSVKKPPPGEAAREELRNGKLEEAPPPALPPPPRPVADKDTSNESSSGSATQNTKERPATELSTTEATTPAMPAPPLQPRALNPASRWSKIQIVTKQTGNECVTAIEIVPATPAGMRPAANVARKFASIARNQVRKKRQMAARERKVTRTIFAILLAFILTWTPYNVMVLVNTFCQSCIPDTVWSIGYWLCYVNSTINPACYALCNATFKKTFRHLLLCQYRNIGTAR
CHRM5 antagonist – human M5 muscarinic receptor antagonists, primary screen, CHO cells, Fluo-8 calcium fluorescence | inhibition, % at 3 µM | CHO-hM5 cells, ACh EC80 | hit rate 0.59% among 360,000 | Muscarinic acetylcholine receptor M5 (Homo sapiens), P08912;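 active = inhibition above a per-plate cutoff, the mean of that plate's test compounds plus 3 SD, cut at about 27% in these data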;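 also: 0% = acetylcholine EC80 with DMSO and 100% = DMSO without agonist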
M4 ag – human M4 muscarinic receptor agonists, primary screen, CHO-K1 cells, Fluo-8 calcium fluorescence. activation, % at 3 µM. Muscarinic acetylcholine receptor M4 (Homo sapiens), P08173. CHO-K1 hM4/Gqi5; vehicle 0%, full acetylcholine response 100%. hit rate 0.14% among 360,000;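 active = activation above the run mean over all test wells plus 3 SD, cut at about 32% in these data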;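 also: peak over basal fluorescence ratio per well then scaled between controls; 0% = DMSO wells and 100% = acetylcholine at EC100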
M5 ag – human M5 muscarinic receptor agonists, primary screen, CHO-K1 cells, Fluo-8 calcium fluorescence. Muscarinic acetylcholine receptor M5 (Homo sapiens), P08912. CHO-K1 hM5 cells; 0% DMSO wells, 100% maximal acetylcholine response. activation, % at 3 µM. hit rate 0.19% among 360,000;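 active = activation above the run's mean over test compounds plus 3 SD, cut at about 23% in these data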;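 also: signal is peak over basal fluorescence ratio across the kinetic read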
M4 PAM – human M4 muscarinic receptor positive allosteric modulators, primary screen, CHO-K1 cells, Fluo-8 calcium fluorescence; Muscarinic acetylcholine receptor M4 (Homo sapiens), P08173; CHO-K1 hM4/Gqi5, ACh EC20; 0% = ACh EC20, 100% = maximal ACh; activation, % at 3 µM; hit rate 0.4% among 360,000; AID 624126, 2012;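 active = activation above its plate's cutoff, the mean activation of sample wells plus 3 SD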
An asterisk follows results filed as active.

SMILES | M5 PAM | M4 antag | CHRM5 antagonist | M4 ag | M5 ag | M4 PAM
O=C(NCc1cccnc1)c1csc([C@@H]2C[C@H](O)[C@@H](CO)O2)n1 | -2 | 5 | 12 | 0 | 0 | -7
CCCCn1nnnc1C(c1cccc2ccccc12)N1CCN(C/C=C/c2ccccc2)CC1 (stereo unspecified) | -23 | 84* | 96* | 1 | -6 | -17
CCOc1cc(OCC)cc(C(=O)N2CCC[C@@H]2C(=O)N2CCC[C@@H]2C(=O)NCc2ccccc2Cl)c1 | -8 | -4 | 9 | 8 | 11 | 3
CC(=O)Nc1ccc(C(=O)OCC(=O)NCc2ccccc2)cc1 | -14 | 1 | 27* | 2 | -1 | -3
CC(C)(C)n1nnnc1C(c1cccc(C#N)c1)N1CCCCCC1 (stereo unspecified) | 26* | -4 | 9 | 0 | 3 | 14
CCn1c(COc2cccc(C)c2)nnc1SCC(=O)Nc1cccc(C(=O)O)c1 | -4 | -5 | -9 | 1 | 3 | 6
CC#CC[N+](C)(C)CCCCCCCCCCCC | -22 | 27* | 13 | 0 | -11 | -20
OC[C@@H]1CN(Cc2ccccc2)C[C@H](n2cnc3c(NCc4ccncc4)ncnc32)O1 | 0 | -5 | 2 | 5 | 0 | 20*
NCCCn1c(C(=O)c2cc(Cl)c(N)c(Cl)c2)c2ccc(C(F)(F)F)cc2[n+]1[O-] | 19* | -8 | -7 | 7 | 7 | 7
CCc1ccc(NC(=O)C(CC)c2ccccc2)cc1 (stereo unspecified) | -2 | 4 | 2 | 24 | 24* | -1
O=C(C[n+]1ccccc1)N/N=C/c1ccccc1C(F)(F)F | -14 | 2 | 17 | 14 | -1 | -7
CC(=O)OCCNc1cc(N2CCN(C)CC2)c2noc3c2c1C(=O)c1ccccc1-3 | -5 | -9 | 7 | 0 | 1 | 3
CCOC(=O)c1cnc2ccc(Br)cc2c1NCC(C)O (stereo unspecified) | 4 | -1 | -2 | 0 | -2 | 4
CCc1ccc(-c2cc3c(=O)n(CC(=O)NCCCN4CCC(Cc5ccccc5)CC4)nc(C)n3n2)cc1 | -8 | 40* | 11 | 7 | -8 | -10
CSc1ncc(CN2CCN(CC=C(C)C)C(CCO)C2)cn1 (stereo unspecified) | -4 | 1 | 7 | 1 | -2 | -5
O=C(c1ccc(N2CCCS2(=O)=O)cc1)N1CCN(c2ccccc2)CC1 | 2 | 0 | -2 | 2 | 0 | -5
Cn1nc(C(=O)NCc2ccco2)c2ccccc2c1=O | -3 | -2 | 3 | 2 | -1 | 23*
Cc1c(C(=O)N/N=C/c2ccc(N3CCOCC3)cc2)nc2ccccn12 | -3 | 0 | 6 | 0 | 1 | -9
COc1ccc(NC(=O)COC(=O)c2ccc(OCc3c(C)noc3C)cc2)cc1OC | -17 | 5 | 26 | 7 | 3 | -18
Cc1ccc(Nc2nc(NCc3ccccc3)nc3ccsc23)c(C)c1 | -23 | 57* | 32* | 39* | 12 | -15
COC(=O)c1ccc(N2C(c3ccsc3)=Cc3cc4c(cc3C2CC(=O)c2ccco2)OCO4)cc1 (stereo unspecified) | -10 | 30* | 1 | -1 | -7 | -14
c1ccc2c(c1)COc1c3cc4c(cc3nn1-2)OCO4 | 3 | -17 | -8 | 2 | 0 | 20*
CCN(CC(=O)Nc1ccccc1OC)C(=O)CSCC(=O)Nc1ccc(OC)cc1 | -6 | -15 | 6 | 1 | 2 | 1
Fc1ccc2[nH]c3c(N4CCN(c5ccccc5)CC4)ncnc3c2c1 | -23 | 38* | 50* | 25 | 5 | -11
Cc1cc(C)c2nc(NNC(=O)c3ccc(S(=O)(=O)N4CCc5ccccc5C4)cc3)sc2c1 | -21 | -7 | 2 | 8 | 59* | -5
SMILES | M5 PAM | M4 antag | CHRM5 antagonist | M4 ag | M5 ag | M4 PAM
COc1ccc(NC(=O)N2CCN(c3nc(-c4cccc(OC)c4)cs3)CC2)cc1 | -17 | 12 | 17 | 16 | 2 | -5
CCCCCCn1cc(C(=O)OCC)c(=O)c2cc(F)c(F)cc21 | 16 | 15 | -2 | -1 | 0 | 38*
CCN(CC)CCSc1nc2ccccc2n1Cc1ccccc1 | -17 | 36* | 40* | 2 | -7 | -17
CC1(C(O)(C#CC[N+]2(C)CCCCC2)c2ccccc2)CCCC1 (stereo unspecified) | -20 | 99* | 100* | 0 | -10 | -21
CCCC[C@@H](CNC)NC[C@H](Cc1ccc(O)cc1)NCCc1ccc(OCC)cc1 | -1 | 9 | 15 | 3 | -9 | -4
CN1CCc2cccc3c2C1Cc1ccc(O)c(O)c1-3 (stereo unspecified) | -7 | 5 | 4 | 3 | 36* | -8
N#Cc1ccc(OCC(=O)N/N=C2\CCc3ccccc32)cc1 | 18* | 3 | -5 | 1 | -3 | -4
Cc1ccc(NC(=O)NCc2cccn2C)cc1C | -3 | 5 | 5 | 0 | -4 | -1
C#CC[N+](C)(C)CCCCCCCCCCCC | -19 | 53* | 21 | 0 | -8 | -15
Cc1ccc(-c2noc(C3CCCN(C(=O)c4c(F)cccc4F)C3)n2)cc1 (stereo unspecified) | -10 | -1 | 2 | 12 | 4 | 3
CC1(c2ccc3c(c2)OCCCO3)NC(=O)N(CC(=O)Nc2cccc(C#N)c2)C1=O (stereo unspecified) | 4 | -1 | 5 | 3 | 1 | 5
Cc1ccc(C(=O)N2CCN(c3ccc(N4CCOCC4)nn3)CC2)cc1C | 9 | -3 | -1 | 1 | 0 | 18*
C[C@H](NC(=O)[C@@H]1Cc2ccccc2CN1)C(=O)Nc1ccc2c(c1)OCCO2 | 20* | -11 | -21 | 1 | -3 | 5
C=C1[C@@H](OC(C)=O)C=C[C@@]2(C)C=CC(=O)[C@@](C)(OC(C)=O)[C@@H]2[C@@H](OC(C)=O)[C@]2(O)[C@@H](C)C(=O)O[C@H]2[C@H]1Cl | -1 | -6 | 1 | 2 | 2 | -3
COCCCNC(=O)Cn1c(=O)n(CC(=O)NCCc2ccc(OC)c(OC)c2)c(=O)c2sccc21 | 1 | -5 | 8 | 1 | 1 | 32
Cc1ccc(C)c(S(=O)(=O)N2CCC(c3nc4c(nnn4Cc4ccc5c(c4)OCCO5)c(=O)[nH]3)CC2)c1 | -7 | 42* | 12 | 2 | -5 | -14

Assay outcomes as filed in PubChem BioAssay.
